Results published in PubChem BioAssay AID743061 (The Scripps Research Institute Molecular Screening Center, 2013).

The compounds below were run against Methionine--tRNA ligase, mitochondrial (Homo sapiens) (UniProt Q96GW9) (assay: inhibitors of human mitochondrial MetRS, late-stage follow-up, selectivity assay for T. brucei MetRS inhibitor project, biochemical, radioactivity, round 1 (AID 743061;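 also: 0% = DMSO with full reaction and 100% = DMSO wells lacking tRNA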)). Conditions: recombinant human mtMetRS, [3H]Met tRNA charging, at 10 µM, stronger effect = higher value.
Procedure, shortened: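 System: human mitochondrial MetRS enzyme / Buffer or medium: pH 8.0 reaction buffer containing 2.5 mM ATP / Probe or stimulus: 240 nM [3H]methionine with bulk E. coli tRNA acceptor / Doses: 10 and 1 µM / Times: 15 min compound–enzyme preincubation, then 1 h reaction at room temperature / Detection: scintillation counts of TCA-precipitated charged tRNA on filters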
For `Cc1cc2cc(C(=O)N3CCCC(c4nc5ccccc5[nH]4)C3)ccc2o1` (centres undefined), the inhibition was -1.3%. `CCN(CC)C(=O)C(=O)c1cn(CC(=O)N(CC)c2ccccc2)c2ccccc12` showed an inhibition of 9.56%. With `CCN(C(=O)Cn1cc(C(=O)C(=O)N2CCOCC2)c2ccccc21)c1ccccc1` the inhibition was -14.2%. Compound `Cc1cccc2[nH]c(CCN(C)C(=O)c3cccc(C4CCNC4)c3)nc12` (centres undefined) has an inhibition of -5.77%. `Cc1ccc2[nH]c3nc(SCC(=O)Nc4ccc(C(F)(F)F)cc4)nnc3c2c1` gave an inhibition of 4.54%. `O=C(NCc1nc2ccccc2[nH]1)C1=C[C@H](c2ccc(Br)cc2)C[C@H](OCc2ccc(CO)cc2)O1` gave an inhibition of 17.2%. With `O=C(NCc1nc2ccccc2[nH]1)C1=C[C@@H](C2CC2)C[C@@H](OCc2ccc(CO)cc2)O1` the inhibition was 5.87%. `CCc1ccc2[nH]c3nc(SCC(=O)NCc4cccc(OC)c4)nnc3c2c1` gave an inhibition of 13.1%. With `CC(=O)c1cn(CC(=O)Nc2cccc(C(F)(F)F)c2)c2ccccc12` the inhibition was -0.68%. `CC(=O)N(CCc1ccccc1)C1CC(=O)N(c2ccc(Br)cc2)C1=O` (centres undefined) was tested, and the inhibition was 2%. Work on `O=C(Cn1cc(C(=O)C(=O)N2CCCC2)c2ccccc21)Nc1ccccc1` yielded an inhibition of -0.86%. `O=C(NCCc1nc2ccccc2[nH]1)c1ccc(Cl)c(Cl)c1` was tested, and the inhibition was 27.7%. Work on `COc1ccc(OCC(O)CNC(=O)Nc2ccc(Cl)cc2)cc1` (centres undefined) yielded an inhibition of 0.31%. For `O=C(NCCc1nc2ccccc2[nH]1)c1ccc(Cl)cc1`, the inhibition was 7.1%. For `O=C(NCc1nc2ccccc2[nH]1)C1=C[C@@H](c2csc3ccccc23)C[C@@H](OCCCCO)O1`, the inhibition was 6.67%. Work on `CCO[C@H]1OC(C(=O)NCc2nc3ccccc3[nH]2)=C[C@@H](c2ccc(Br)cc2)[C@@H]1CCCO` yielded an inhibition of 11.7%. For `O=C(CSC1CC(=O)N(c2cccc(Cl)c2)C1=O)Nc1ccc(Br)cc1` (centres undefined), the inhibition was 1.19%. Compound `CN(CC(=O)Nc1ccc(Cl)cc1)C(=O)c1ccc(-n2cncn2)c([N+](=O)[O-])c1` has an inhibition of -19.1%. `Cc1cccc(NC(=O)C2CC(=O)n3c(nc4ccccc43)N2)c1` (centres undefined) was tested, and the inhibition was 6.78%.
